Data from ChEMBL document CHEMBL4725316, “Discovery of novel anti-breast cancer agents derived from deguelin as inhibitors of heat shock protein 90 (HSP90)” (Bioorg Med Chem Lett, 2020).
Blank lines part the entries; values can stand above or below the compound they belong to. The source made the active and inactive calls. The rule behind the calls is not given here.

Tests used:
[1] = test system: JIMT-1; test: Cytotoxicity against human JIMT-1 cells assessed as reduction in cell viability at 10 uM incubated for 72 hrs by MTS assay relative to control; type: functional; conditions: JIMT-1, read-out: INH
Method in brief: (§1)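 Single-concentration primary screen: trastuzumab-sensitive BT474, trastuzumab-resistant JIMT-1 (HER2-positive breast cancer) or normal human embryonic kidney HEK293 cells exposed to compound at 10 μM for 72 h; viability by MTS assay versus DMSO control. Mean ± SEM of at least three independent experiments; Student's t-test.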

[2] = test system: BT-474; test: Cytotoxicity against human BT-474 cells assessed as reduction in cell viability at 10 uM incubated for 72 hrs by MTS assay relative to control; type: functional; conditions: BT-474, read-out: INH; method in brief: as §1
[3] = molecular target: T1, Heat shock protein HSP90 (Homo sapiens) (UniProt P07900+P08238); test: Inhibition of HSP90 in human BT-474 cells assessed as reduction in HSP70 expression at 10 uM incubated for 72 hrs by immunoblot analysis; type: cell-based
Method in brief: (§2)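 BT474 and JIMT-1 cells treated 72 h with indicated compound concentrations or vehicle; 30 μg total lysate protein resolved by SDS-PAGE and immunoblotted for HER2, phospho-HER2 (Tyr1221/1222), EGFR, phospho-EGFR (Tyr1068), survivin, HSP90 and HSP70, with actin as loading control.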

[4] = molecular target: T1, Heat shock protein HSP90 (Homo sapiens); test: Inhibition of HSP90 in human JIMT-1 cells assessed as reduction in HSP70 expression at 5 uM incubated for 72 hrs by immunoblot analysis; type: cell-based; method in brief: as §2
[5] = test system: HEK293; test: Cytotoxicity against human HEK293 cells assessed as reduction in cell viability at 10 uM incubated for 72 hrs by MTS assay; type: cell-based; conditions: hek293, 72 h; method in brief: as §1
[6] = molecular target: T1, Heat shock protein HSP90 (Homo sapiens); test: Inhibition of HSP90 in human JIMT-1 cells assessed as reduction in EGFR phosphorylation at 5 uM incubated for 72 hrs by immunoblot analysis; type: cell-based; method in brief: as §2
[7] = molecular target: T1, Heat shock protein HSP90 (Homo sapiens); test: Inhibition of HSP90 in human JIMT-1 cells assessed as reduction in HSP90 expression at 5 uM incubated for 72 hrs by immunoblot analysis; type: cell-based; method in brief: as §2
[8] = molecular target: T1, Heat shock protein HSP90 (Homo sapiens); test: Inhibition of HSP90 in human BT-474 cells assessed as reduction in HER2 expression at 10 uM incubated for 72 hrs by immunoblot analysis; type: cell-based; method in brief: as §2
[9] = test system: JIMT-1; test: Cytotoxicity against human JIMT-1 cells assessed as reduction in cell viability incubated for 72 hrs by MTS assay; type: functional, cell-based
Method in brief: (§3)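 Dose-response in BT474 (trastuzumab-sensitive) and JIMT-1 (trastuzumab-resistant) HER2-positive breast cancer cells: compound at 0.1, 0.5, 1, 5, 10 or 20 μM for 72 h, viability by MTS assay. IC50 with 95% confidence intervals calculated from the curves; mean ± SEM of at least three independent experiments, one-way ANOVA with Bonferroni post hoc test versus DMSO control.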

[10] = molecular target: T1, Heat shock protein HSP90 (Homo sapiens); test: Inhibition of HSP90 in human BT-474 cells assessed as reduction in survivin expression at 10 uM incubated for 72 hrs by immunoblot analysis; type: cell-based; method in brief: as §2
[11] = test system: BT-474; test: Cytotoxicity against human BT-474 cells assessed as reduction in cell viability incubated for 72 hrs by MTS assay; type: functional, cell-based; method in brief: as §3
[12] = molecular target: T1, Heat shock protein HSP90 (Homo sapiens); test: Inhibition of HSP90 in human JIMT-1 cells assessed as reduction in HSP70 expression at 10 uM incubated for 24 hrs by DAPI staining based confocal microscopy; type: cell-based
Method in brief: (§4)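 Immunocytochemistry: cells treated 24 h with compound (10 μM) or geldanamycin (0.3 μM), immunostained for HSP70 with DAPI nuclear counterstain, imaged by confocal microscopy at ×500 original magnification.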

[13] = molecular target: T1, Heat shock protein HSP90 (Homo sapiens); test: Inhibition of HSP90 in human BT-474 cells assessed as reduction in EGFR phosphorylation at 10 uM incubated for 72 hrs by immunoblot analysis; type: cell-based; method in brief: as §2
[14] = molecular target: T1, Heat shock protein HSP90 (Homo sapiens); test: Inhibition of HSP90 in human JIMT-1 cells assessed as reduction in HER2 phosphorylation at 5 uM incubated for 72 hrs by immunoblot analysis; type: cell-based; method in brief: as §2
[15] = molecular target: T1, Heat shock protein HSP90 (Homo sapiens); test: Inhibition of HSP90 in human BT-474 cells assessed as reduction in HER2 phosphorylation at 10 uM incubated for 72 hrs by immunoblot analysis; type: cell-based; method in brief: as §2
[16] = molecular target: T1, Heat shock protein HSP90 (Homo sapiens); test: Inhibition of HSP90 in human JIMT-1 cells assessed as reduction in EGFR expression at 5 uM incubated for 72 hrs by immunoblot analysis; type: cell-based; method in brief: as §2
[17] = molecular target: T1, Heat shock protein HSP90 (Homo sapiens); test: Inhibition of HSP90 in human BT-474 cells assessed as reduction in HSP70 expression at 10 uM incubated for 24 hrs by DAPI staining based confocal microscopy; type: cell-based; method in brief: as §4
[18] = molecular target: T1, Heat shock protein HSP90 (Homo sapiens); test: Inhibition of HSP90 in human BT-474 cells assessed as reduction in EGFR expression at 10 uM incubated for 72 hrs by immunoblot analysis; type: cell-based; method in brief: as §2
[19] = molecular target: T1, Heat shock protein HSP90 (Homo sapiens); test: Inhibition of HSP90 in human BT-474 cells assessed as reduction in HSP90 expression at 10 uM incubated for 72 hrs by immunoblot analysis; type: cell-based; method in brief: as §2
[20] = molecular target: T1, Heat shock protein HSP90 (Homo sapiens); test: Inhibition of HSP90 in human JIMT-1 cells assessed as reduction in HER2 expression at 5 uM incubated for 72 hrs by immunoblot analysis; type: cell-based; method in brief: as §2
[21] = molecular target: T1, Heat shock protein HSP90 (Homo sapiens); test: Inhibition of HSP90 in human JIMT-1 cells assessed as reduction in survivin expression at 5 uM incubated for 72 hrs by immunoblot analysis; type: cell-based; method in brief: as §2

Structure (SMILES): COc1cc(NC(=O)c2ccc3c(c2OC)C=CC(C)(C)O3)ccc1OCC1CCNCC1
inhibition at 10 µM [1]: > 50%
inhibition at 10 µM [2]: > 50%

inhibition [3]: inactive
inhibition [4]: inactive
inhibition [6]: Active
inhibition [7]: inactive
inhibition [8]: Active
inhibition [12]: inactive
inhibition [13]: Active
inhibition [14]: Active
inhibition [15]: Active
inhibition [16]: Active
inhibition [17]: inactive
inhibition [18]: Active
inhibition [19]: inactive
inhibition [20]: Active
Structure (SMILES): COc1cc(NC(=O)c2ccc3c(c2OC)C=CC(C)(C)O3)ccc1OCCC1CCCCN1 (centres undefined)
Activity [5]: Non-Toxic
Activity [9]: Dose-dependent effect
IC50 ([9]; JIMT-1, 72 h): 4.45 µM
inhibition [10]: Active
Activity [11]: Dose-dependent effect
IC50 ([11]; BT-474, 72 h): 8.53 µM
inhibition at 10 µM [1]: > 50%
inhibition at 10 µM [2]: > 50%
inhibition [21]: Active

Structure (SMILES): COc1cc(NC(=O)c2ccc3c(c2OC)C=CC(C)(C)O3)ccc1OCCCC1CCN(C)CC1
inhibition at 10 µM [1]: > 50%
inhibition at 10 µM [2]: > 50%

Structure (SMILES): COc1cc(NC(=O)c2ccc3c(c2OC)C=CC(C)(C)O3)ccc1OCC1CCN(C)CC1
inhibition at 10 µM [1]: > 50%
inhibition at 10 µM [2]: > 50%

Structure (SMILES): COc1cc(NC(=O)c2ccc3c(c2OC)C=CC(C)(C)O3)ccc1OCCCC1CCN(CCO)CC1
inhibition at 10 µM [1]: > 50%
inhibition at 10 µM [2]: > 50%

Structure (SMILES): COc1cc(NC(=O)c2ccc3c(c2OC)C=CC(C)(C)O3)ccc1OCCC1CCCCN1C (centres undefined)
inhibition at 10 µM [1]: > 50%
inhibition at 10 µM [2]: > 50%

Structure (SMILES): COc1cc(NC(=O)c2ccc3c(c2OC)C=CC(C)(C)O3)ccc1OCCCC1CCNCC1
inhibition at 10 µM [1]: > 50%
inhibition at 10 µM [2]: > 50%

Structure (SMILES): COc1cc(NC(=O)c2ccc3c(c2OC)C=CC(C)(C)O3)ccc1OCCCC1CCCCN1 (centres undefined)
inhibition at 10 µM [1]: > 50%
inhibition at 10 µM [2]: > 50%

Structure (SMILES): COc1cc(NC(=O)c2ccc3c(c2OC)C=CC(C)(C)O3)ccc1OCCCN1CCCCC1
inhibition at 10 µM [1]: > 50%
inhibition at 10 µM [2]: > 50%
